ChEMBL document CHEMBL4732136, “Synthesis, Tumor Specificity, and Photosensitizing Efficacy of Erlotinib-Conjugated Chlorins and Bacteriochlorins: Identification of a Highly Effective Candidate for Photodynamic Therapy of Cancer” (J Med Chem, 2021)

What was measured:
[1] = Drug uptake in liver of SCID mouse xenografted with human UMUC3 cells at 0.125 micromol/kg, iv pretreated with compound followed by light irradiation at a dose of 135 J/cm2 and 75 mW/cm2 measured after 2 to 24 hrs by IVIS analysis; format: ADME, organism-based; details: in vivo, time 2-24 hrs, dose 0.125 µmol/kg
Procedure, shortened: (§1)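 Female SCID mice with UMUC3 flank/shoulder tumors, 3 per group. PS in 1% Tween80/5% dextrose given iv at 0.47, 0.25 or 0.125 μmol/kg. Whole-body fluorescence imaging by IVIS at several times after injection; average radiant efficiency measured in tumor, liver and skin.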

[2] = Drug uptake in tumor of SCID mouse xenografted with human FaDu cells at 0.47 to 0.125 micromol/kg, iv pretreated with compound followed by light irradiation at a dose of 135 J/cm2 and 75 mW/cm2 and measured at 24 hrs by IVIS analysis; format: ADME, organism-based, Neoplasm; details: in vivo, dose 0.47-0.125 µmol/kg
Procedure, shortened: (§2)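 Female SCID mice bearing FaDu tumors 4–5 mm in diameter, 3 per group. PS in 1% Tween80/5% dextrose given iv at 0.47, 0.25 or 0.125 μmol/kg. IVIS whole-body fluorescence imaged at several time points; average radiant efficiency measured in tumor, liver and skin.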

HN-85-1-3 = experiment: Photodynamic therapy in human HN-85-1-3 cells assessed as degradation of EGFR treated with compound followed by diode laser irradiation at 3 J/cm2 by immunoblot analysis; format: functional, cell-based
Procedure, shortened: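 Primary HN-85-1-3 tumor epithelial cells loaded with graded PS doses; uptake quantified by fluorescence before light. Dishes irradiated at 37°C with 665 nm diode laser, 6 mW/cm², 3 J/cm² total. Cells lysed in RIPA immediately after light; STAT3 crosslinking and EGFR analysed by SDS-PAGE immunoblot.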

UMUC3 = experiment: Photodynamic antitumor activity against human UMUC3 cells xenografted in SCID mouse assessed as tumor retention at 0.25 micromol/kg, iv pretreated with compound followed by light irradiation at a dose of 135 J/cm2 and 75 mW/cm2 measured at day 60 post dose relative to control; format: functional; details: dose 0.25 µmol/kg; time 60 day
Procedure, shortened: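 UMUC3-bearing female SCID mice given iv PS in 1% Tween80/5% dextrose. Mice restrained and tumors irradiated at 665 nm, 135 J/cm² over 30 min at 75 mW/cm², at the time of maximal tumor uptake. Tumor regrowth measured daily for 60 days; mice euthanized above 400 mm³. Cure plotted as survival curves and compared by log-rank (Mantel-Cox) test.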

[3] = Drug uptake in human HNT1 cells at 3.2 uM incubated for 30 mins in serum free medium followed by […] in compound-free medium by inverted fluorescence microscopic analysis; format: ADME, cell-based; details: hnt1, 0.5 h
Procedure, shortened: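 Confluent HNT1 cultures (passage 116) given 3.2 μM PS for 30 min in serum-free medium, then 5 h in serum-containing medium with PS, then 15 h chase in serum medium without PS. Fluorescence recorded at 100X with varied camera exposures and quantified digitally; pixel signal normalized to time and cell number.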

FaDu [4] = experiment: Photodynamic antitumor activity against human FaDu cells xenografted in SCID mouse assessed as cure rate at 0.25 micromol/kg, iv pretreated with compound followed by light irradiation at a dose of 135 J/cm2 and 75 mW/cm2 measured after 60 days post dose relative to control; format: functional; details: dose 0.25 µmol/kg; time 60 day
Procedure, shortened: (§3)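 FaDu-bearing female SCID mice (5 per group per experiment) given iv PS at 0.47, 0.25 or 0.125 μmol/kg in Tween80/dextrose. Tumors irradiated 24 h post-injection at 665 nm, 135 J/cm², 75 mW/cm². Tumor growth measured daily for 60 days, with euthanasia above 400 mm³. Cure taken as tumor-free at day 60; survival analysed by log-rank test.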

[5] = Drug uptake in skin of iv dosed SCID mouse xenografted with UMUC3 cells by fluorescence imaging analysis; details: in vivo
[6] = Drug uptake in human CFSE-stained HN-121 cells assessed as increase in drug retention at 1.6 uM in medium with 10% FBS followed by 48 hrs chase period by inverted fluorescence microscopic analysis; format: ADME, cell-based; details: hn-121, 48 h
[7] = Drug uptake in human HN-143 cells assessed as increase in drug retention retention at 3 uM in medium with 10% FBS incubated for 5 hrs followed by 40 hrs chase period by inverted fluorescence microscopic analysis; format: ADME, cell-based; details: hn-143, 5 h
Procedure, shortened: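 Five-day co-cultures of HN-143 tumor epithelial cells and HN-166 tumor fibroblasts, both primary head & neck tumor cultures grown on collagen-1 under selective media. PS in 10% FBS medium for 5 h, then 40 h chase without PS. Phase-contrast and fluorescence images taken at 100X with 500 ms exposure; signal normalized to recording time and cell number.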

[8] = Drug uptake in tumor of SCID mouse xenografted with human UMUC3 cells assessed as drug accumulation at 0.47 micromol/kg, iv pretreated with compound followed by light irradiation at a dose of 135 J/cm2 and 75 mW/cm2 measured after 6 hrs by IVIS analysis; format: ADME, organism-based, Neoplasm; details: in vivo, dose 0.47 µmol/kg; procedure, shortened: as §1
[9] = Drug uptake in liver of iv dosed SCID mouse xenografted with human UMUC3 cells by fluorescence imaging analysis; format: ADME, organism-based; details: in vivo
[10] = Drug uptake in skin of SCID mouse xenografted with human UMUC3 cells at 0.125 micromol/kg, iv pretreated with compound followed by light irradiation at a dose of 135 J/cm2 and 75 mW/cm2 measured after 2 to 24 hrs by IVIS analysis; format: ADME, organism-based, Skin of body; details: in vivo, time 2-24 hrs, dose 0.125 µmol/kg; procedure, shortened: as §1
[11] = Drug uptake in tumor of iv dosed SCID mouse xenografted with UMUC3 cells by fluorescence imaging analysis; details: in vivo
FaDu [12] = experiment: Photodynamic antitumor activity against human FaDu cels xenografted in SCID mouse assessed as cure rate at 0.47 micromol/kg, iv pretreated with compound followed by light irradiation at a dose of 135 J/cm2 and 75 mW/cm2 and measured at 24 hrs post dose relative to control; format: functional; details: dose 0.47 µmol/kg; procedure, shortened: as §3
[13] = Drug uptake in liver of iv dosed SCID mouse xenografted with UMUC3 cells by fluorescence imaging analysis; details: in vivo
[14] = Drug uptake in tumor of iv dosed SCID mouse xenografted with human UMUC3 cells by fluorescence imaging analysis; format: ADME, organism-based, Neoplasm; details: in vivo
[15] = Drug uptake in tumor of SCID mouse xenografted with human UMUC3 cells at 0.25 micromol/kg, iv pretreated with compound followed by light irradiation at a dose of 135 J/cm2 and 75 mW/cm2 measured after 2 to 8 hrs by IVIS analysis; format: ADME, organism-based, Neoplasm; details: in vivo, time 2-8 hrs, dose 0.25 µmol/kg; procedure, shortened: as §1
[16] = Drug uptake in skin of SCID mouse xenografted with human UMUC3 cells at 0.25 micromol/kg, iv pretreated with compound followed by light irradiation at a dose of 135 J/cm2 and 75 mW/cm2 measured after 2 to 8 hrs by IVIS analysis; format: ADME, organism-based, Skin of body; details: in vivo, time 2-8 hrs, dose 0.25 µmol/kg; procedure, shortened: as §1
[17] = Drug uptake in skin of SCID mouse xenografted with FaDu cells at 0.47 to 0.125 micromol/kg, iv pretreated with compound followed by light irradiation at a dose of 135 J/cm2 and 75 mW/cm2 and measured at 24 hrs by IVIS analysis; format: ADME, organism-based, Skin of body; details: in vivo, dose 0.47-0.125 µmol/kg; procedure, shortened: as §2

Drug uptake [1]: Active
Drug uptake [2]: Active
Drug uptake [3]: Active
Drug uptake [5]: Active
Drug uptake [6]: Active
Drug uptake [7]: Active
Drug uptake [8]: Active
Drug uptake [9]: Active
Drug uptake [10]: Active
Drug uptake [11]: Active
Drug uptake [13]: Active
Drug uptake [14]: Active
Drug uptake [15]: Active
Drug uptake [16]: Active
Drug uptake [17]: Active
SMILES: CCC1=C(C)c2cc3[nH]c(cc4nc(c5c6[nH]c(cc1n2)c(C)c6C(=O)C5)[C@@H](CCC(=O)OC)[C@@H]4C)c(C)c3C(C)OCc1cccc(C#Cc2cccc(Nc3ncnc4cc(OCCOC)c(OCCOC)cc34)c2)c1 (some centres undefined)
Activity (HN-85-1-3): Dose-dependent effect
Activity (UMUC3): 50%
Activity (FaDu [4]): 80%
Activity (FaDu [12]): 92%
